Measurements published in ChEMBL document CHEMBL1128731, “Furanfurin and thiophenfurin: two novel tiazofurin analogues. Synthesis, structure, antitumor activity, and interactions with inosine monophosphate dehydrogenase” (J Med Chem, 1995).

Tests used:
[1] = test system: K562; experiment: Compound was tested for its effect on AMP ribonucleotide levels of K562 cell at 50 uM concentration; type: functional, Homo sapiens
How it was run: (§1)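 K562 cells (1×10^7) were treated with saline or agent for 2 h at 37 °C, harvested by centrifugation and washed with cold saline. They were extracted with cold 10% trichloroacetic acid, neutralized with 0.5 M tri-n-octylamine in freon, and analyzed by HPLC. Levels are in nmol/g and expressed as % of saline control. Significance was set at p < 0.05.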

[2] = test system: K562; experiment: Compound was tested for its effect on UTP ribonucleotide levels of K562 cell at 50 uM concentration; type: functional, Homo sapiens; how it was run: as §1
[3] = test system: K562; experiment: compound was tested for its effect on IMPDH activity against K562 cells at 50 uM concentration; type: functional, Homo sapiens
How it was run: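 K562 cells (1×10^6/mL, log phase) exposed 2 h at 37 °C to 10, 50 or 100 μM drug, or to saline. Cells washed and lysed in Tris-HCl pH 7.4/NaCl/MgCl2/NP-40/aprotinin, and the 13000g supernatant used as enzyme. Enzyme incubated 30 min at 37 °C with 286 μM [2,8-3H]IMP and 1 mM NAD. Tritium release counted; activity in nmol XMP/h/mg protein, as % of saline control.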

[4] = test system: K562; experiment: Compound was tested for its effect on UDP ribonucleotide levels of K562 cell at 100 uM concentration; type: functional, Homo sapiens; how it was run: as §1
[5] = organism: Homo sapiens; experiment: (§2) Inhibitory concentration range against human bone marrow; type: functional, organism-based
How it was run: (§3)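 Antiproliferative assay scoring [125I]-5-iodo-2'-deoxyuridine incorporation into DNA after 72 h drug–cell contact. Run on normal human bone marrow from five donors and in three assays on HL-60. Ratio is antilog(mean log IC50 or IC90) on bone marrow over the same on HL-60. Range limits are antilog(mean log IC50 ± 2SD).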

[6] = test system: K562; experiment: Compound was tested for its effect on AMP ribonucleotide levels of K562 cell at 100 uM concentration; type: functional, Homo sapiens; how it was run: as §1
[7] = test system: Mus musculus; experiment: Compound was tested for ratio of survival time of treated to control mice x100 at 400 mg/kg dose; type: functional
How it was run: (§4)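 Female BD2F1 mice (8 weeks old, 20–22 g), eight per group, injected ip with 10^5 L1210 leukemia cells on day 0. Starting 24 h later, drug dissolved in 0.9% NaCl given ip once daily for 9 consecutive days. % T/C = survival time of treated/control mice × 100. Body weight change tracked from start to end of treatment.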

[8] = test system: HL-60; experiment: Inhibitory concentration against HL-60 human promyelocytic leukemia; type: functional, cell-based
How it was run: (§5)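 Cells in log phase plated with a range of drug concentrations (B16 5×10^3 cells/well; P388, L1210, LLC 10^4 cells/well; HL-60, K562, LoVo 2.5×10^5 cells/well). Growth read by modified MTT after 72 h drug contact at 37 °C. IC50 taken as the concentration reducing optical absorption by 50%, from Chou regression analysis. Maximum concentration tested 200 μM.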

[9] = test system: K562; experiment: Compound was tested for its effect on GDP ribonucleotide levels of K562 cell at 100 uM concentration; type: functional, Homo sapiens; how it was run: as §1
[10] = test system: K562; experiment: Compound was tested for its effect on GTP ribonucleotide levels of K562 cell at 50 uM concentration; type: functional, Homo sapiens; how it was run: as §1
[11] = test system: P388; experiment: Inhibitory concentration against P388 murine lymphocytic leukemia cell lines; type: functional, cell-based; settings: Mus musculus; how it was run: as §5
[12] = test system: K562; experiment: Compound was tested for its effect on NAD ribonucleotide levels of K562 cell at 50 uM concentration; type: functional, Homo sapiens; how it was run: as §1
[13] = test system: K562; experiment: Compound was tested for its effect on GTP ribonucleotide levels of K562 cell at 100 uM concentration; type: functional, Homo sapiens; how it was run: as §1
[14] = test system: K562; experiment: Compound was tested for its effect on GMP ribonucleotide levels of K562 cell at 50 uM concentration; type: functional, Homo sapiens; how it was run: as §1
[15] = test system: K562; experiment: Formation of NAD analogue by compound at 100 uM concentration against human myelogenous leukemia K562; type: functional
How it was run: (§6)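 K562 cells (1×10^7/10 mL) were labeled with 185 nM [2,8-3H]adenosine for 1 h at 37 °C, then given saline or analogue for 2 h. Cells were pelleted, washed with PBS and extracted in cold 10% trichloroacetic acid. Extracts were neutralized with 0.5 M tri-n-octylamine in freon and run on SAX HPLC with ammonium phosphate buffer. Results are pmol NAD analogue per 10^9 cells.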

[16] = IC50 ratio against bone marrow samples to HL-60; type: functional; how it was run: as §3
[17] = test system: K562; experiment: Compound was tested for its effect on CTP ribonucleotide levels of K562 cell at 100 uM concentration; type: functional, Homo sapiens; how it was run: as §1
[18] = test system: K562; experiment: Compound was tested for its effect on IMPDH activity against K562 cells at 50 uM concentration; type: functional, Homo sapiens
How it was run: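 Log-phase K562 cells (1×10^6/mL) were exposed to saline or agent for 2 h at 37 °C, washed and lysed (Tris-HCl pH 7.4, NaCl, MgCl2, 0.5% NP-40, aprotinin). The cleared supernatant was incubated 30 min at 37 °C with 286 μM [2,8-3H]IMP and 1 mM NAD. Tritium release was counted by scintillation. Activity is nmol XMP/h/mg protein, also given as % of control.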

[19] = test system: K562; experiment: Compound was tested for its effect on ATP ribonucleotide levels of K562 cell at 100 uM concentration; type: functional, Homo sapiens; how it was run: as §1
[20] = test system: K562; experiment: Compound was tested for its effect on CTP ribonucleotide levels of K562 cell at 50 uM concentration; type: functional, Homo sapiens; how it was run: as §1
[21] = test system: K562; experiment: Compound was tested for its effect on UDP ribonucleotide levels of K562 cell at 50 uM concentration; type: functional, Homo sapiens; how it was run: as §1
[22] = test system: K562; experiment: Compound was tested for its effect on IMP ribonucleotide levels of K562 cell at 100 uM concentration; type: functional, Homo sapiens; how it was run: as §1
[23] = test system: K562; experiment: Compound was tested for its effect on ADP ribonucleotide levels of K562 cell at 100 uM concentration; type: functional, Homo sapiens; how it was run: as §1
[24] = test system: Lewis lung carcinoma cell line; experiment: Inhibitory concentration against LLC Lewis lung carcinoma; type: functional, cell-based; settings: Mus musculus; how it was run: as §5
[25] = test system: Mus musculus; experiment: Average weight change of mice from onset to termination of drug treatment at 25 mg/kg dose; type: functional
How it was run: (§7)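 Female BD2F1 mice (8 weeks, 20–22 g), eight per group, injected ip with 10^5 L1210 cells on day 0. From 24 h later, drug in 0.9% NaCl was given ip once daily for 9 days. Body weight change was averaged from onset to termination of treatment. Early deaths from toxicity were recorded.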

[26] = test system: HL-60; experiment: (§8) Inhibitory concentration range against human HL-60 cell line; type: functional, cell-based; how it was run: as §3
[27] = test system: K562; experiment: Compound was tested for its effect on IMP ribonucleotide levels of K562 cell at 50 uM concentration; type: functional, Homo sapiens; how it was run: as §1
[28] = test system: K562; experiment: Compound was tested for its effect on CDP ribonucleotide levels of K562 cell at 50 uM concentration; type: functional, Homo sapiens; how it was run: as §1
[29] = test system: K562; experiment: Inhibitory concentration against K562 human myelogenous leukemia cell line; type: functional, cell-based; how it was run: as §5
[30] = test system: K562; experiment: Formation of NAD analogue by compound at 50 uM concentration against human myelogenous leukemia K562; type: functional; how it was run: as §6
[31] = test system: K562; experiment: Compound was tested for its effect on CDP ribonucleotide levels of K562 cell at 100 uM concentration; type: functional, Homo sapiens; how it was run: as §1
[32] = test system: K562; experiment: Compound was tested for its effect on NAD ribonucleotide levels of K562 cell at 100 uM concentration; type: functional, Homo sapiens; how it was run: as §1
[33] = test system: K562; experiment: Compound was tested for its effect on UMP ribonucleotide levels of K562 cell at 100 uM concentration; type: functional, Homo sapiens; how it was run: as §1
[34] = test system: K562; experiment: Compound was tested for its effect on ATP ribonucleotide levels of K562 cell at 50 uM concentration; type: functional, Homo sapiens; how it was run: as §1
[35] = test system: K562; experiment: Compound was tested for its effect on ADP ribonucleotide levels of K562 cell at 50 uM concentration; type: functional, Homo sapiens; how it was run: as §1
[36] = IC90 ratio against bone marrow samples to HL-60; type: functional; how it was run: as §3
[37] = organism: Homo sapiens; experiment: as §2; type: functional; how it was run: as §3
[38] = test system: K562; experiment: Compound was tested for its effect on GMP ribonucleotide levels of K562 cell at 100 uM concentration; type: functional, Homo sapiens; how it was run: as §1
[39] = test system: Mus musculus; experiment: Compound was tested for ratio of survival time of treated to control mice x100 at 25 mg/kg dose; type: functional; how it was run: as §4
[40] = test system: HL-60; experiment: as §8; type: functional; how it was run: as §3
[41] = Ratio of IC50 against HL-60; type: functional; how it was run: as §3
[42] = test system: L1210; experiment: Inhibitory concentration against L1210 murine lymphocytic leukemia; type: functional, cell-based; settings: Mus musculus; how it was run: as §5
[43] = test system: K562; experiment: Compound was tested for its effect on GDP ribonucleotide levels of K562 cell at 50u; type: functional, Homo sapiens; how it was run: as §1
[44] = test system: LoVo; experiment: Inhibitory concentration against LoVo human colon adenocarcinoma cell lines; type: functional, cell-based; how it was run: as §5
[45] = test system: K562; experiment: Compound was tested for its effect on UMP ribonucleotide levels of K562 cell at 50 uM concentration; type: functional, Homo sapiens; how it was run: as §1
[46] = test system: Mus musculus; experiment: Average weight change of mice from onset to termination of drug treatment at 400 mg/kg dose; type: functional; how it was run: as §7
[47] = test system: K562; experiment: Compound was tested for its effect on UTP ribonucleotide levels of K562 cell at 100 uM concentration; type: functional, Homo sapiens; how it was run: as §1

With NC(=O)c1csc([C@@H]2O[C@H](CO)[C@@H](O)[C@H]2O)n1 [TIAZOFURIN] the Control [1] was 100%, the Control [2] was 115% and the Control [3] was 37%. The Control [4] was 116%, the IC50 [5] was 10.4 µM and the Control [6] was 103%. For the same compound, the T/C [7] was 260%, the IC50 [8] was 8.7 µM and the Control [9] was 63%. It also gave a Control [10] of 64%, an IC50 [11] of 2.2 µM and a Control [12] of 98%. The Control [13] was 54%, the Control [14] was 62% and the Formation [15] was 310 pmol/10^9 cells. It also gave a Ratio [16] of 7.3, a Control [17] of 32% and an Activity [18] of 1.82. It also gave a Control [19] of 91%, a Control [20] of 92% and a Control [21] of 120%. It also gave a Control [22] of 578%, a Control [23] of 99% and an IC50 [24] of 1.5 µM. The Change [25] was -4.3%, the IC50 [26] was 2.5 µM and the Control [27] was 544%. For the same compound, the Control [28] was 104%, the IC50 [29] was 4.5 µM and the Formation [30] was 186 pmol/10^9 cells. The Control [31] was 85%, the Control [32] was 84% and the Control [33] was 96%. The Control [34] was 101%, the Control [35] was 103% and the Ratio [36] was >6. The IC90 [37] was >128 µM, the Control [38] was 55% and the T/C [39] was 177%. The IC90 [40] was 7.6 µM, the Ratio [41] was 1.9 and the IC50 [42] was 7.4 µM. For the same compound, the Control [43] was 82%, the IC50 [44] was > 128 µM and the Control [45] was 113%. It also gave a Change [46] of -13.1% and a Control [47] of 90%.
